# Measurements reported in paper PMC3496770 (Journal of chromatography. A, 2012).
# Columns and labels:
# [1] = Determination of log Ppw and pKa by polymer film; format: physicochemical; details: both UHPLC and plate reader; p>0.05
# In short: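 The solute, in 20 mM phosphate-citrate, 20 mM phosphate or TFA buffers (pH 0.9–10.0), was added over the films and shaken at 500 rpm, 25 °C, to equilibrium. The aqueous supernatant was quantified by C18 UHPLC or plate-reader UV at 343 nm. Dpw came from initial versus equilibrium aqueous concentration and phase ratio. Ppw and pKa were derived across pH. Duplicates, SEM.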
# [2] = measured by this polymer-water method; cited from earlier work
Ppw− (conditional partition coefficient of the anionic form) [1],SMILES,log P [2]
statistically zero,"CC1=CC(c2ccccc2)=NS(=O)(=O)N1 [2H-1,2,6-thiadiazine, 3-methyl-5-phenyl-, 1,1-dioxide]",
,Clc1ccc(COC(Cn2ccnc2)c2ccc(Cl)cc2Cl)cc1 (centres unmarked) [econazole],4.83
